Measurements from different studies.
Lines come from different studies, so protocols differ.
Target: G protein-coupled receptor kinase 3 (GRK3, Homo sapiens, UniProt P35626)
One construct used (P35626 1-688): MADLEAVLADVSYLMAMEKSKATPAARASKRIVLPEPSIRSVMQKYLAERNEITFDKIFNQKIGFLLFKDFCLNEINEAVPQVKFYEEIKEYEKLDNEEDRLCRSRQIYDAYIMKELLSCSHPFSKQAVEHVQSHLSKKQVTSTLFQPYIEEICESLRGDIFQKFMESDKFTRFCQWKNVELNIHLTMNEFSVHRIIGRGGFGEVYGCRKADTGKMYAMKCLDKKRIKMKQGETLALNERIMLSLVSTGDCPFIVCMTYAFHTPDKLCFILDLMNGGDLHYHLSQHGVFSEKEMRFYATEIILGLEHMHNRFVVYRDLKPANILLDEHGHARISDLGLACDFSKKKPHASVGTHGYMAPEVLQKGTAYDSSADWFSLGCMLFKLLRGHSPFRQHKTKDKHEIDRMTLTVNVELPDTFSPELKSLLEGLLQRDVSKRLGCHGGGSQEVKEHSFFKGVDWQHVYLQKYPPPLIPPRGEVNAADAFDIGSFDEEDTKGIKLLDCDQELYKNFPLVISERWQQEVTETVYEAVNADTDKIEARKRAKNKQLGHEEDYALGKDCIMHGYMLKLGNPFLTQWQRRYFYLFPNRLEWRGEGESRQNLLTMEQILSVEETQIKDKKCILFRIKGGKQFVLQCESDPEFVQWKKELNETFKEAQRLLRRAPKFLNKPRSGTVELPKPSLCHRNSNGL

Cc1nc(N2CC[C@@H](O)C2)ncc1-c1cc(C(F)(F)F)cc2[nH]ncc12 — remaining binding (binding, competition with immobilised ligand; 1 µM): 87%
CN(CCCC(F)(F)F)c1nccc(-c2cnn3ncccc23)n1 — remaining binding (binding; 1 µM): 100%
O=C1CCc2cc(Nc3cc(OC4CCOCC4)c([N+](=O)[O-])cc3Cl)ccc2N1 — remaining binding (cell-free assay, competition with immobilised ligand; 1 µM): 100%
COc1cnc(Nc2cccc(S(N)(=O)=O)c2)nc1N1CCN(c2ccccc2)C(=O)C1 — remaining binding (binding, competition with immobilised ligand; 1 µM): 70%
CN(c1nccc(-c2cnn3ncccc23)n1)C1CC1 — remaining binding (binding; 1 µM): 100%
O=C(NCC1CCOCC1)c1n[nH]cc1NC(=O)c1c(F)cccc1F — remaining binding (binding, competition with immobilised ligand; 1 µM): 44%
O=C(c1ccc(Nc2ncc(Cl)c(-c3cc4ccccc4s3)n2)cc1)N1CCC(N2CCCC2)CC1 — remaining binding (binding, competition with immobilised ligand; 1 µM): 63%
COc1ccnn2ncc(-c3ccnc(N(C)C)n3)c12 — remaining binding (binding; 1 µM): 57%
c1cncc(-c2cccc(Nc3nccc(NC4CCCCC4)n3)c2)c1 — remaining binding (binding, competition with immobilised ligand; 10 µM): 99%
O=C(NCCCN1CCOCC1)c1ccc(Nc2ncc(Cl)c(-c3ccc(Cl)s3)n2)cc1 — remaining binding (binding, competition with immobilised ligand; 1 µM): 51%
COc1cnc(Nc2cccc(S(N)(=O)=O)c2)nc1N1CCN(c2ccccc2)CC1 — remaining binding (binding, competition with immobilised ligand; 1 µM): 72%
c1cnn2ncc(-c3ccnc(N4CCC45COC5)n3)c2c1 — remaining binding (binding; 1 µM): 29%
Nc1cnc(N2CCc3cc(S(=O)(=O)Nc4c(F)cc(Cl)cc4F)cc(N4CCCC4=O)c32)nc1 — remaining binding (cell-free assay, competition with immobilised ligand; 1 µM): 100%
CN(C)c1nccc(-c2cnn3ncccc23)n1 — remaining binding (binding; 1 µM): 89%
O=C(O)[C@@H]1[C@@H](Cn2nnc3ccccc3c2=O)CC[C@H]1C(=O)c1ccc(OCCC2CCOCC2)cc1 — remaining binding (cell-free assay, competition with immobilised ligand; 1 µM): 100%
O=C(c1ccc(Nc2ncc(Cl)c(-c3ccc(Cl)s3)n2)cc1)N1CCC(N2CCCC2)CC1 — remaining binding (binding, competition with immobilised ligand; 1 µM): 46%
NS(=O)(=O)c1cc(NC(=O)C2(c3ccccc3Cl)CC2)ccc1Oc1cccc(Cl)c1 — remaining binding (cell-free assay, competition with immobilised ligand; 1 µM): 100%
C[C@@H]1CCN(c2nccc(-c3cnn4ncccc34)n2)C1 — remaining binding (binding; 1 µM): 56%
C[C@H](c1ccnc(Nc2nc3ccc(-c4cc(N(C)C)ncn4)cc3[nH]2)c1)N1CCN(C(=O)CC(F)(F)F)CC1 — remaining binding (cell-free assay, competition with immobilised ligand; 0.1 µM): 100%
Nc1ncc2c(n1)-c1c([nH]c3ccc(C#CC4CC4)cc13)CCCC2 — remaining binding (binding, competition with immobilised ligand; 1 µM): 97%
